The species named for experiment [1] is Cavia porcellus. Kind of experiment: Agonistic potency on the guinea pig ileal longitudinal muscle (GPI) relative to morphine. It counts as functional, Muscle tissue. The method, boiled down:
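Isolated guinea pig ileal longitudinal muscle was prepared by the Rang method. […] Only inhibition of contraction greater than 80% was counted.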

The species entered for experiment [2] is Cavia porcellus. Kind of experiment: Irreversible antagonism to nalorphine was evaluated after 30 min incubation of GPI with the compound at 200 nM conc. It counts as functional. The method, boiled down:
(§1)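 Guinea pig ileal longitudinal muscle was incubated with compound at the stated concentrations for 30 min, then washed 20 times. […] Result is the agonist IC50 after treatment divided by the control agonist IC50 in the same preparation.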

The species entered for experiment [3] is Cavia porcellus. In words: Irreversible antagonism to morphine was evaluated after 30 min incubation of GPI with the compound at 200 nM conc. It counts as functional. The method, boiled down: as §1
The species entered for experiment [4] is Cavia porcellus. In words: Irreversible antagonism to morphine was evaluated after 30 min incubation of GPI with the compound at 20 nM conc. It counts as functional. The method, boiled down: as §1
For experiment [5], the species on record is Cavia porcellus. Kind of experiment: Irreversible antagonism to nalorphine was evaluated after 30 min incubation of GPI with the compound at 20 nM conc. The class given is functional. The method, boiled down:
as §1

For experiment [6], the species on record is Cavia porcellus. Kind of experiment: Irreversible antagonism to ethylketazocine (EK) was evaluated after 30 min incubation of GPI with the compound at 200 nM conc. It counts as functional. The method, boiled down: as §1
For experiment [7], the species on record is Mus musculus. Kind of experiment: Percent of maximum inhibition of contraction of mouse vas deferens (MVD). The class given is functional.
The species entered for experiment [8] is Mus musculus. Kind of experiment: (§2) Agonist activity measured on mouse vas deferens (MVD). The class given is functional.
For experiment [9], the species on record is Mus musculus. In words: Antagonist potency relative to morphine at 200 nM concentration. The class given is functional. The method, boiled down:
(§3)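 Mouse vas deferens (Henderson method) was pretreated with compound for 30 min, then washed 20 times. […] Result is the agonist IC50 after treatment divided by the control IC50 in the same tissue. Where the agonist fell short of a full (>70%) response, an IC30 ratio was estimated from the plotted curves.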

The species entered for experiment [10] is Mus musculus. Kind of experiment: Antagonist potency relative to DADLE at 200 nM concentration. The class given is functional. Put shortly: as §3
The species named for experiment [11] is Mus musculus. In words: Irreversible antagonistic potency in mouse vas deferens (MVD). The class given is functional. The method, boiled down: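 Mouse vas deferens (Henderson method) was pretreated with compound for 30 min, then washed 20 times. Where the agonist fell short of a full (>70%) response, an IC30 ratio was estimated from the plotted curves.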

The species named for experiment [12] is Cavia porcellus. Kind of experiment: Irreversible antagonism to morphine was evaluated after 30 min incubation of GPI with the compound at 500 nM conc. It counts as functional. Put shortly:
as §1

Experiment [13] is filed under the species Cavia porcellus. Kind of experiment: Irreversible antagonism to ethylketazocine (EK) was evaluated after 30 min incubation of GPI with the compound at 20 nM conc. The class given is functional. The method, boiled down:
as §1

The species named for experiment [14] is Cavia porcellus. In words: Irreversible antagonism to ethylketazocine (EK) was evaluated after 30 min incubation of GPI with the compound at 500 nM conc. It counts as functional. Put shortly:
as §1

The species named for experiment [15] is Mus musculus. In words: Antagonist potency relative to morphine at 20 nM concentration. The class given is functional. The method, boiled down:
as §3

For experiment [16], the species on record is Mus musculus. In words: Antagonist potency relative to DADLE at 20 nM concentration. It counts as functional. Put shortly: as §3
Experiment [17] is filed under the species Cavia porcellus. In words: Irreversible antagonism to ethylketazocine (EK) was evaluated after 30 min incubation of GPI with the compound at 1000 nM conc. The class given is functional. Put shortly: as §1
The species entered for experiment [18] is Cavia porcellus. Kind of experiment: Irreversible antagonism to morphine was evaluated after 30 min incubation of GPI with the compound at 1000 nM conc. It counts as functional. The method, boiled down: as §1
For experiment [19], the species on record is Cavia porcellus. In words: Agonistic activity on the guinea pig ileal longitudinal muscle (GPI) relative to morphine at a dose of 1 uM. It counts as functional, Muscle tissue.
The species entered for experiment [20] is Cavia porcellus. In words: Irreversible antagonistic potency in guinea pig ileal longitudinal muscle (GPI). The note with it: Muscle tissue. The class given is functional.
For experiment [21], the species on record is Mus musculus. The experiment is described as §2. The class given is functional, organism-based.
The species entered for experiment [22] is Mus musculus. Kind of experiment: Antagonist potency relative to DADLE at 100 nM concentration. The class given is functional. Put shortly:
as §3

For experiment [23], the species on record is Mus musculus. In words: Antagonist potency relative to morphine at 100 nM concentration. The class given is functional. The method, boiled down: as §3

As for `C=CC(=O)N[C@H]1CCC2(O)C3Cc4ccc(O)c5c4C2(CCN3CC2CC2)[C@H]1O5` (stereo partly specified), the IC50 ratio in the experiment listed under Cavia porcellus [1] is 1.5; in the experiment listed under Cavia porcellus [2], 0.8; in the experiment filed under Cavia porcellus [3], 1.2; in the experiment listed under Cavia porcellus [4], 1.2; in the experiment listed under Cavia porcellus [5], 0.78.
A word on the IC30: it is the point of the concentration-response curve where the effect stands at 30%. Low values mean greater potency, high ones weaker potency. With `COC(=O)/C=C/C(=O)N[C@H]1CC[C@@]2(O)[C@H]3Cc4ccc(O)c5c4[C@@]2(CCN3CC2CC2)[C@H]1O5`, the IC50 ratio in the experiment filed under Cavia porcellus [6] turned out to be 0.86; in the experiment listed under Cavia porcellus [1] it was 7.3; in the experiment filed under Mus musculus [9], 0.52; in the experiment filed under Mus musculus [10] it was 0.37; in the experiment listed under Cavia porcellus [3] it was 0.87; in the experiment filed under Cavia porcellus [4], 1.2. In addition, the IC50 ratio in the experiment filed under Cavia porcellus [5] was 0.92. In addition, the max inhibition in the experiment filed under Mus musculus [7] is listed as 60%. Besides, the IC30 in the experiment listed under Mus musculus [8] was 0.08 µM.
For orientation: IC50 means the concentration that gives 50% inhibition. The low end stands for greater potency, the high end for weaker potency. As to `CC(C)C[C@@H](NC(=O)[C@H](Cc1ccccc1)NC(=O)CNC(=O)[C@@H](C)NC(=O)[C@@H](N)Cc1ccc(O)cc1)C(=O)O` [DADLE], in the experiment listed under Mus musculus [11], half-maximal inhibition (IC50) was put at 0.000357 µM.
On to `COC(=O)/C=C\C(=O)N[C@@H]1CC[C@@]2(O)C3Cc4ccc(O)c5c4C2(CCN3CC2CC2)[C@H]1O5` (stereo partly specified), for which the IC50 ratio in the experiment listed under Cavia porcellus [1] turned out to be 1.1; in the experiment filed under Cavia porcellus [2], 0.6; in the experiment filed under Cavia porcellus [3] it was 0.63; in the experiment listed under Cavia porcellus [4], 1.5; in the experiment filed under Cavia porcellus [5], 1.
For `Oc1ccc2c3c1O[C@H]1[C@@H](N=C=S)CC[C@@]4(O)C(C2)N(CC2CC2)CCC314` (stereo partly specified), the IC50 ratio in the experiment filed under Cavia porcellus [12] is reported as 2.3; in the experiment listed under Cavia porcellus [13], 0.8; in the experiment filed under Cavia porcellus [14], 1.4; in the experiment listed under Cavia porcellus [1] it was 9.6; in the experiment filed under Mus musculus [15] it was 3.1; in the experiment listed under Mus musculus [9] it was 10.7. Also, the IC50 ratio amounted to 6.6 in the experiment listed under Mus musculus [10]; 1.2 in the experiment listed under Cavia porcellus [2]; 2.4 in the experiment listed under Cavia porcellus [3]; 2.1 in the experiment filed under Cavia porcellus [4]; 1.2 in the experiment listed under Mus musculus [16]. In the experiment filed under Mus musculus [7], this compound came in with a max inhibition of 45%. The same compound displayed an IC30 in the experiment filed under Mus musculus [8] of 0.1 µM.
`COC(=O)/C=C\C(=O)N[C@H]1CC[C@@]2(O)C3Cc4ccc(O)c5c4C2(CCN3CC2CC2)[C@H]1O5` (stereo partly specified): the IC50 ratio in the experiment filed under Cavia porcellus [1] is on record as 0.8; in the experiment listed under Cavia porcellus [2] it was 0.98; in the experiment listed under Cavia porcellus [3], 1.1; in the experiment listed under Cavia porcellus [4], 0.95; in the experiment filed under Cavia porcellus [5], 0.49.
Turning to `Oc1ccc2c3c1O[C@H]1[C@H](N=C=S)CC[C@@]4(O)C(C2)N(CC2CC2)CCC314` (stereo partly specified), the IC50 ratio worked out at 1.9 in the experiment listed under Cavia porcellus [1]; 13.8 in the experiment listed under Mus musculus [15]; 120 in the experiment listed under Mus musculus [9]; 6.9 in the experiment filed under Mus musculus [10]; 1.4 in the experiment listed under Cavia porcellus [2]; 14.9 in the experiment filed under Cavia porcellus [3]. The IC50 ratio in the experiment listed under Cavia porcellus [4] amounted to 6.9; in the experiment listed under Cavia porcellus [5], 1.5; in the experiment listed under Mus musculus [16], 1.8. This compound displayed a max inhibition in the experiment listed under Mus musculus [7] of 43%. The IC30 in the experiment listed under Mus musculus [8] turned out to be 0.1 µM.
Take `C=CC(=O)N[C@@H]1CCC2(O)C3Cc4ccc(O)c5c4C2(CCN3CC2CC2)[C@H]1O5` (stereo partly specified): the IC50 ratio in the experiment filed under Cavia porcellus [17] came out at 1.5; in the experiment filed under Cavia porcellus [18], 2.9; in the experiment listed under Cavia porcellus [2], 1.4; in the experiment filed under Cavia porcellus [3] it was 4.2; in the experiment listed under Cavia porcellus [4] it was 1.9; in the experiment listed under Cavia porcellus [5] it was 1.1. Besides, in the experiment listed under Cavia porcellus [19], the max inhibition was found to be 40%.
In the experiment filed under Cavia porcellus [20], `C=CCN1CC[C@]23c4c5ccc(O)c4O[C@H]2[C@@H](O)C=C[C@H]3[C@H]1C5` [NALORPHINE] had an IC50 of 0.0513 µM.
In the case of `CCC(=O)N[C@H]1CCC2(O)C3Cc4ccc(O)c5c4C2(CCN3CC2CC2)[C@H]1O5` (stereo partly specified), the IC50 ratio is reported as 2.9 in the experiment listed under Cavia porcellus [1]; 0.9 in the experiment listed under Cavia porcellus [2]; 1 in the experiment filed under Cavia porcellus [3]; 1.1 in the experiment listed under Cavia porcellus [4]; 0.7 in the experiment filed under Cavia porcellus [5].
On to `O=C(CI)N[C@H]1CCC2(O)C3Cc4ccc(O)c5c4C2(CCN3CC2CC2)[C@H]1O5` (stereo partly specified), for which the IC50 ratio in the experiment filed under Cavia porcellus [1] came to 0.49; in the experiment listed under Mus musculus [9], 2.5; in the experiment listed under Mus musculus [10], 1.2; in the experiment listed under Cavia porcellus [2], 0.87; in the experiment listed under Cavia porcellus [3], 1.1; in the experiment filed under Cavia porcellus [4], 0.97. The IC50 ratio in the experiment filed under Cavia porcellus [5] is on record as 1.2. Also, in the experiment listed under Mus musculus [7], the max inhibition worked out at 60%. The compound further returned an IC30 in the experiment filed under Mus musculus [8] of 0.2 µM.
Turning to `O=C(CI)N[C@@H]1CCC2(O)C3Cc4ccc(O)c5c4C2(CCN3CC2CC2)[C@H]1O5` (stereo partly specified), the IC50 ratio is recorded as 0.7 in the experiment filed under Cavia porcellus [17]; 20 in the experiment listed under Mus musculus [9]; 1.8 in the experiment listed under Mus musculus [10]; 1.2 in the experiment listed under Cavia porcellus [2]; 2.1 in the experiment filed under Cavia porcellus [3]; 2.4 in the experiment listed under Cavia porcellus [4]. For the same compound, the IC50 ratio in the experiment listed under Cavia porcellus [5] came to 1.2. In addition, the max inhibition in the experiment filed under Cavia porcellus [19] was determined as 55%. In addition, the half-maximal inhibitory concentration (IC50) in the experiment filed under Mus musculus [21] was greater than 1 µM.
`CCC(=O)N[C@@H]1CCC2(O)C3Cc4ccc(O)c5c4C2(CCN3CC2CC2)[C@H]1O5` (stereo partly specified): the IC50 ratio in the experiment listed under Cavia porcellus [1] came out at 0.81; in the experiment filed under Cavia porcellus [2], 0.85; in the experiment listed under Cavia porcellus [3], 1.5; in the experiment listed under Cavia porcellus [4], 1.3; in the experiment listed under Cavia porcellus [5], 1.
Compound `CCOc1ccc2c(c1)C1(C)CCN(CC3CC3)C(C2=O)C1C` (stereo unspecified) [ETHYLKETAZOCINE] showed an IC50 in the experiment listed under Cavia porcellus [20] of 0.000973 µM.
`COC(=O)/C=C/C(=O)N[C@@H]1CC[C@@]2(O)[C@H]3Cc4ccc(O)c5c4[C@@]2(CCN3CC2CC2)[C@H]1O5`: the IC50 ratio in the experiment listed under Mus musculus [22] is 1.8; in the experiment listed under Cavia porcellus [13], 1; in the experiment listed under Cavia porcellus [6], 1.2; in the experiment filed under Cavia porcellus [1] it was 5; in the experiment listed under Cavia porcellus [17], 1.3; in the experiment listed under Mus musculus [23], 3.9. For the same compound, the IC50 ratio in the experiment filed under Cavia porcellus [18] is reported as 18.8; in the experiment listed under Mus musculus [9], 10.6; in the experiment filed under Mus musculus [10], 1.1; in the experiment filed under Cavia porcellus [4] it was 6.

The values above are taken from ChEMBL document CHEMBL1122279, “Importance of C-6 chirality in conferring irreversible opioid antagonism to naltrexone-derived affinity labels” (J Med Chem, 1983).
